According to ChEMBL document CHEMBL3867457, “Cytotoxic Ceanothane- and Lupane-Type Triterpenoids from the Roots of Ziziphus jujuba” (J Nat Prod, 2016):

Assay: Cytotoxicity against human HepG2 cells assessed as reduction in cell viability measured after 48 hrs by MTT assay
Type: functional, cell-based
Settings: HepG2, 48 h
Summary of the method: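 HepG2 cells grown in DMEM with 10% FBS, penicillin/streptomycin, 5% CO2, 37 °C; seeded at 5 × 10^4 cells/mL, attached 12 h. Compounds in DMSO at 1, 5, 10, 25 μM for 48 h; docetaxel positive control. MTT added for 4 h, formazan dissolved in DMSO, absorbance 550 nm. Viability relative to control wells; IC50 with 95% CI by log-concentration regression; three independent replicates.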

**Q.** Which IC50 does the source give for `C=C(C)[C@@H]1CC[C@]2(C(=O)O)CC[C@]3(C)[C@H](CC[C@@H]4[C@@]5(C)C[C@@H](OC(=O)c6ccccc6)[C@H](O)C(C)(C)[C@@H]5CC[C@]43C)[C@@H]12` here?
**A.** The IC50 was > 10 µM.

**Q.** For `C=C(C)[C@@H]1CC[C@]2(C(=O)O)CC[C@]3(C)[C@H](CC[C@@H]4[C@@]5(C)C[C@@H](OC(=O)c6ccc(O)c(O)c6)[C@H](O)C(C)(C)[C@@H]5CC[C@]43C)[C@@H]12`, which IC50 is on record?
**A.** The IC50 was > 10 µM.

**Q.** For `C=C(C)[C@@H]1CC[C@]2(C(=O)O)CC[C@]3(C)[C@H](CC[C@@H]4[C@@]5(C)[C@@H](C(=O)O)[C@H](OC(=O)c6ccc(O)c(OC)c6)C(C)(C)[C@@H]5CC[C@]43C)[C@@H]12`, which IC50 is on record?
**A.** Its IC50 is > 10 µM.

**Q.** Which IC50 does the source give for `C=C(C)[C@@H]1CC[C@]2(C(=O)O)CC[C@]3(C(=O)O)[C@H](CC[C@@H]4[C@@]5(C)[C@@H](C(=O)OC)[C@H](O)C(C)(C)[C@@H]5CC[C@]43C)[C@@H]12` here?
**A.** Its IC50 is > 10 µM.

**Q.** With `C=C(C)[C@@H]1CC[C@]2(C(=O)O)CC[C@]3(C)[C@H](CC[C@@H]4[C@@]5(C)[C@H](C(=O)O)[C@H](OC(=O)c6ccc(O)cc6)C(C)(C)[C@@H]5CC[C@]43C)[C@@H]12` as the compound, how does the IC50 read?
**A.** Its IC50 is > 10 µM.

**Q.** With `C=C(C)[C@@H]1CC=C2CC[C@]3(C(=O)O)[C@H](CC[C@@H]4[C@@]5(C)C=C[C@](C)(CO)[C@@H]5CC[C@]43C)[C@H]21` as the compound, how does the IC50 read?
**A.** Its IC50 is 4.9 µM.

**Q.** For `C=C(C)[C@@H]1CC[C@]2(C(=O)O)CC[C@]3(C)[C@H](CC[C@@H]4[C@@]5(C)[C@@H](C(=O)O)[C@H](O)[C@](C)(CO)[C@@H]5CC[C@]43C)[C@@H]12`, which IC50 is on record?
**A.** The IC50 was > 10 µM.

**Q.** With `C=C(C)[C@@H]1CC[C@]2(C(=O)O)CC[C@]3(C)[C@H](CC[C@@H]4[C@@]5(C)C[C@@H](OC(=O)/C=C/c6ccc(O)cc6)[C@H](O)C(C)(C)[C@@H]5CC[C@]43C)[C@@H]12` as the compound, how does the IC50 read?
**A.** The IC50 was 2 µM.

**Q.** Which IC50 does the source give for `C=C(C)[C@@H]1CC[C@]2(C(=O)O)CC[C@]3(C(=O)O)[C@H](CC[C@@H]4[C@@]5(C)[C@@H](C(=O)OC)CC(C)(C)[C@@H]5CC[C@]43C)[C@@H]12` here?
**A.** Its IC50 is > 10 µM.

**Q.** Which IC50 does the source give for `C=C(C)[C@@H]1CC[C@]2(C(=O)O)CC[C@]3(C)[C@H](CC[C@@H]4[C@@]5(C)[C@@H](C(=O)OC)[C@H](OC(=O)c6ccc(O)c(O)c6)C(C)(C)[C@@H]5CC[C@]43C)[C@@H]12` here?
**A.** The IC50 was 2.8 µM.

**Q.** With `C=C(C)[C@@H]1CC[C@]2(C(=O)O)CC[C@]3(C)[C@H](CC[C@@H]4[C@@]5(C)[C@H](C(=O)O)[C@H](OC(=O)c6ccc(O)c(OC)c6)C(C)(C)[C@@H]5CC[C@]43C)[C@@H]12` as the compound, how does the IC50 read?
**A.** Its IC50 is 3.9 µM.

**Q.** With `C=C(C)[C@@H]1CC[C@]2(C(=O)O)CC[C@]3(C)[C@H](CC[C@@H]4[C@@]5(C)C[C@@H](OC(=O)/C=C\c6ccc(O)cc6)[C@H](O)C(C)(C)[C@@H]5CC[C@]43C)[C@@H]12` as the compound, how does the IC50 read?
**A.** The IC50 was 2.1 µM.

**Q.** For `C=C(C)[C@@H]1CC[C@]2(C(=O)O)CC[C@]3(C)[C@H](CC[C@@H]4[C@@]5(C)[C@@H](C(=O)O)[C@H](OC(=O)c6ccc(O)cc6)C(C)(C)[C@@H]5CC[C@]43C)[C@@H]12`, which IC50 is on record?
**A.** The IC50 was > 10 µM.

**Q.** For `C=C(C)[C@@H]1CC[C@]2(C(=O)O)CC[C@]3(C(=O)O)[C@H](CC[C@@H]4[C@@]5(C)[C@@H](C(=O)O)CC(C)(C)[C@@H]5CC[C@]43C)[C@@H]12`, which IC50 is on record?
**A.** Its IC50 is > 10 µM.

**Q.** Which IC50 does the source give for `CC(=O)O[C@@]12CO[C@@H]1C[C@H](O)[C@@]1(C)C(=O)[C@H](O)C3=C(C)[C@@H](OC(=O)[C@H](O)[C@@H](NC(=O)OC(C)(C)C)c4ccccc4)C[C@@](O)([C@@H](OC(=O)c4ccccc4)[C@H]21)C3(C)C` [DOCETAXEL ANHYDROUS] here?
**A.** The IC50 was 8.3 µM.

**Q.** Which IC50 does the source give for `C=C(C)[C@@H]1CC[C@]2(C(=O)O)CC[C@]3(C)[C@H](CC[C@@H]4[C@@]5(C)C[C@@H](O)[C@H](O)C(C)(C)[C@@H]5CC[C@]43C)[C@@H]12` [ALPHITOLIC ACID] here?
**A.** The IC50 was > 10 µM.

**Q.** For `C=C(C)[C@@H]1CC[C@]2(C(=O)O)CC[C@]3(C)[C@H](CC[C@@H]4[C@@]5(C)C(C=O)=CC(C)(C)[C@@H]5CC[C@]43C)[C@@H]12`, which IC50 is on record?
**A.** The IC50 was 2 µM.

**Q.** For `C=C(C)[C@@H]1CC[C@]2(C(=O)O)CC[C@]3(C)[C@H](CC[C@@H]4[C@@]5(C)CC[C@H](O)C(C)(C)[C@@H]5CC[C@]43C)[C@@H]12` [BETULINIC ACID], which IC50 is on record?
**A.** Its IC50 is 5.9 µM.

**Q.** With `C=C(C)[C@@H]1CC[C@]2(C(=O)O)CC[C@]3(C)[C@H](CC[C@@H]4[C@@]5(C)[C@@H](C(=O)OC)[C@H](OC(=O)c6ccc(O)c(OC)c6)C(C)(C)[C@@H]5CC[C@]43C)[C@@H]12` as the compound, how does the IC50 read?
**A.** Its IC50 is 1.9 µM.

**Q.** Which IC50 does the source give for `C=C(C)[C@@H]1CC[C@]2(C(=O)O)CC[C@]3(C)[C@H](CC[C@@H]4[C@@]5(C)[C@H](C(=O)O)[C@H](O)C(C)(C)[C@@H]5CC[C@]43C)[C@@H]12` [EPICEANOTHIC ACID] here?
**A.** Its IC50 is > 10 µM.

**Q.** Which IC50 does the source give for `C=C(C)[C@@H]1CC[C@]2(C(=O)O)CC[C@]3(C)[C@H](CC[C@@H]4[C@@]5(C)C[C@@H](OC(=O)c6ccc(O)cc6)[C@H](O)C(C)(C)[C@@H]5CC[C@]43C)[C@@H]12` here?
**A.** Its IC50 is 2.9 µM.

**Q.** For `C=C(C)[C@@H]1CC[C@]2(C(=O)O)CC[C@]3(C)[C@H](CC[C@@H]4[C@@]5(C)[C@@H](C(=O)O)[C@H](OC(=O)c6ccc(O)c(O)c6)C(C)(C)[C@@H]5CC[C@]43C)[C@@H]12`, which IC50 is on record?
**A.** Its IC50 is > 10 µM.

**Q.** Which IC50 does the source give for `C=C(C)[C@@H]1CC[C@]2(C(=O)O)CC[C@]3(C)[C@H](CC[C@@H]4[C@@]5(C)[C@H](C(=O)OC)[C@H](O)C(C)(C)[C@@H]5CC[C@]43C)[C@@H]12` here?
**A.** The IC50 was > 10 µM.

**Q.** Which IC50 does the source give for `C=C(C)[C@@]12CC[C@@]3(CC[C@]4(C(=O)O)[C@H](CC[C@@H]5[C@@]6(C)[C@@H](C(=O)O)CC(C)(C)[C@@H]6CC[C@]54C)[C@H]31)C(=O)O2` here?
**A.** Its IC50 is > 10 µM.

**Q.** With `C=C(C)[C@@H]1CC[C@]2(C(=O)O)CC[C@]3(C)[C@H](CC[C@@H]4[C@@]5(C)[C@@H](C(=O)O)[C@H](O)C(C)(C)[C@@H]5CC[C@]43C)[C@@H]12` [CEANOTHIC ACID] as the compound, how does the IC50 read?
**A.** The IC50 was > 10 µM.
